Experimental data published in publication PMC3064745 (Immunity, 2011).
Like-named read-outs stand apart in the source and are kept apart here.

Columns and labels:
NKT cells [1] = assay: IFN-γ production by NKT cells, intracellular cytokine staining; type: cell-based, mouse; conditions: 100 ng/ml, 8h stimulation, ICS
Method in brief: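 NKT-enriched thymocytes were cultured for 8h with Jα18−/− splenocytes pulsed with 100 ng/ml glycolipid, with GolgiStop for the last 4h. Cells were surface stained, fixed, permeabilised and stained with anti-IFN-γ. Readout was percent IFN-γ⁺ among α-GalCer-CD1d tetramer⁺ cells. Data representative of 4 experiments.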

Vβ7+ NKT cells = assay: Vβ usage of NKT cells after 3 days of in vitro proliferation; type: cell-based, mouse; conditions: Vβ usage by cell division peak
Method in brief: (§1)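 Jα18−/− mouse splenocytes were pulsed overnight with glycolipid plus IL-2 (100 U/ml), then spun through FCS and resuspended to remove excess lipid. Thymocytes were NKT-enriched by complement depletion of anti-HSA/anti-CD8-labelled cells, cleared of dead cells by gradient, and labelled with CFSE […] for 10 min at 37C. Cells were co-cultured at 2:1 splenocytes:thymocytes for 72h.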

NKT cells [2] = type: cell-based, mouse; conditions: 3 d culture
Method in brief: as §1

NKT cells [3] = assay: Cytokines in culture supernatant, cytometric bead array; type: cell-based, mouse; conditions: 100 ng/ml, 8h stimulation
mouse Vβ8.2 NKT TCR = mouse Vβ8.2 NKT TCR (Mus musculus, UniProt P11609+Z9CWY5XBV8); assay: Surface plasmon resonance of NKT TCR binding to CD1d-AGL complexes
Method in brief: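 SPR used soluble mouse NKT TCR (Vα14-Jα18; Vβ8.2) injected over streptavidin-immobilised mouse CD1d loaded with glycolipid, with a reference cell of unloaded CD1d. KD was derived from equilibrium responses. Kinetic rate constants were also fitted, with t1/2 determined from the interactions.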

NKT cells [4] = conditions: ICS at 2 and 6 hours after in vivo challenge, compared to α-GalCer; ref Sullivan et al 2010; cited from earlier work
[5] = Serum cytokines after in vivo treatment; conditions: 20h after in vivo treatment, compared to C20:2 and OCH

mouse Vβ8.2 NKT TCR, sequence (P11609 whole entry, looked up, other chains not shown): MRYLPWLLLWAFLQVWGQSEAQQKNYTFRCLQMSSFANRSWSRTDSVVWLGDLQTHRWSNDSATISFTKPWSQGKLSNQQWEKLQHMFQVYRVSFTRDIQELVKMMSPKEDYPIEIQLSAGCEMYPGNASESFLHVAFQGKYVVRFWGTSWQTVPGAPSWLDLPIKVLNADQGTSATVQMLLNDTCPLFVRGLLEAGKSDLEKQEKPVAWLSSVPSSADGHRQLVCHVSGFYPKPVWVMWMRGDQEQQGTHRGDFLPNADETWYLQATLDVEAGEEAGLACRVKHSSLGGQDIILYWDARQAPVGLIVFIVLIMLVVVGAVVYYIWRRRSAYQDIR

CCCCCCCCCCCCCCCCCCCCCCCCCC(=O)N[C@@H](CO[C@H]1O[C@H](CO)C[C@H](O)[C@H]1O)[C@H](O)CCCCCCCCCCCCCCC [4′,4″-deoxy-α-GalCer]
IFN-γ producing NKT cells (NKT cells [1]): less potent inducers of IFN-γ production
bias toward Vβ7 proliferation (Vβ7+ NKT cells): showed a Vβ7 bias

CCCCCCCCCCCCCCCCCCCCCCCCCC(=O)N[C@@H](CO[C@H]1O[C@H](CO)C[C@H](O)[C@H]1O)[C@H](O)[C@H](O)CCCCCCCCCCCCCC [4′-deoxy-α-GalCer]
IFN-γ producing NKT cells (NKT cells [1]): less potent inducers of IFN-γ production
bias toward Vβ7 proliferation (Vβ7+ NKT cells): showed a Vβ7 bias

CCCCC/C=C\C/C=C\CCCCCCCCCC(=O)N[C@@H](CO[C@H]1O[C@H](CO)[C@H](O)[C@H](O)[C@H]1O)[C@H](O)[C@H](O)CCCCCCCCCCCCCC [C20:2]
NKT cell proliferation (NKT cells [2]; 1 ng/ml glycolipid): barely induced NKT cell proliferation
NKT cell proliferation (NKT cells [2]; 100 ng/ml glycolipid): able to induce proliferation
IFN-γ producing NKT cells (NKT cells [1]): highest percentages of IFN-γ producing NKT cells
Th2 bias of cytokine production (NKT cells [3]): not apparent

CCCCCCCCCCCCCCCCCCCCCCCC(=O)N[C@@H](COC1OC(CO)C(O)C(O)C1O)[C@H](O)[C@H](O)CCCCC (stereo partly shown) [OCH, reference compound]
t1/2 life of the interaction, comparison in words (mouse Vβ8.2 NKT TCR): markedly longer half life when compared to that of the 3′,4″-deoxy AGL
affinity relative to the NKT TCR-CD1d-α-GalCer interaction (mouse Vβ8.2 NKT TCR; compared with the α-GalCer positive control): approximately 20%
effect on kinetic rate constants (ka, kd) (mouse Vβ8.2 NKT TCR; compared with α-GalCer, in words): impacted negatively on the association constant
NKT cell proliferation (NKT cells [2]; 1 ng/ml glycolipid): consistently weaker in comparison to the non-truncated AGLs
IFN-γ producing NKT cells (NKT cells [1]): highest percentages of IFN-γ producing NKT cells
Th2 bias of cytokine production (NKT cells [3]): not apparent
bias toward Vβ7 proliferation (Vβ7+ NKT cells): loss of Vβ7^+ NKT cells with each progressive division cycle
Th2 bias of NKT cell cytokine production (NKT cells [4]): fails to reveal a Th2 bias

CCCCCCCCCCCCCCCCCCCCCCCCCC(=O)N[C@@H](CO[C@H]1O[C@H](CO)[C@H](O)[C@H](O)[C@H]1O)[C@H](O)[C@H](O)CCCCCCCCCCCCCC [α-GalCer, α-galactosylceramide]
Kd (mouse Vβ8.2 NKT TCR): ~59 nM
t1/2 life of the interaction (mouse Vβ8.2 NKT TCR; NKT TCR-CD1d-glycolipid interaction): approximately 20 s
IFN-γ producing NKT cells (NKT cells [1]): highest percentages of IFN-γ producing NKT cells
serum IFN-γ response [5]: more sustained IFN-γ response at 20h

CCCCC/C=C\C/C=C\CCCCCCCCCC(=O)N[C@@H](CO[C@H]1O[C@H](CO)[C@@H](O)[C@H](O)[C@H]1O)[C@H](O)[C@H](O)CCCCCCCCCCCCCC [α-GlcCer (C20:2)]
NKT cell proliferation (NKT cells [2]; 1 ng/ml glycolipid): barely induced NKT cell proliferation
NKT cell proliferation (NKT cells [2]; 100 ng/ml glycolipid): able to induce proliferation
IFN-γ producing NKT cells (NKT cells [1]): least IFN-γ production of all
bias toward Vβ7 proliferation (Vβ7+ NKT cells): showed a Vβ7 bias
bias toward Vβ7 proliferation (Vβ7+ NKT cells; listed as α-GlcCer): progressively enriched with each division cycle
